Reference: ChEMBL document CHEMBL1122169, “Inhibition of rat hepatic microsomal aminopyrine N-demethylase activity by benzimidazole derivatives. Quantitative structure-activity relationships” (J Med Chem, 1982)

Tests used:
[1] = Partition coefficient (logP); format: physicochemical; conditions: octanol/water
Cytochrome P450 2B1 = molecular target: T1, Cytochrome P450 2B1 (Rattus norvegicus, UniProt P00176); assay: Inhibitory potency to aminopyrine N-demethylase activity (P450) in hepatic microsomes from phenobarbitone-induced rats.; format: ADME, Liver; conditions: read-out: pI50 (converted)
T1 sequence (P00176 whole entry): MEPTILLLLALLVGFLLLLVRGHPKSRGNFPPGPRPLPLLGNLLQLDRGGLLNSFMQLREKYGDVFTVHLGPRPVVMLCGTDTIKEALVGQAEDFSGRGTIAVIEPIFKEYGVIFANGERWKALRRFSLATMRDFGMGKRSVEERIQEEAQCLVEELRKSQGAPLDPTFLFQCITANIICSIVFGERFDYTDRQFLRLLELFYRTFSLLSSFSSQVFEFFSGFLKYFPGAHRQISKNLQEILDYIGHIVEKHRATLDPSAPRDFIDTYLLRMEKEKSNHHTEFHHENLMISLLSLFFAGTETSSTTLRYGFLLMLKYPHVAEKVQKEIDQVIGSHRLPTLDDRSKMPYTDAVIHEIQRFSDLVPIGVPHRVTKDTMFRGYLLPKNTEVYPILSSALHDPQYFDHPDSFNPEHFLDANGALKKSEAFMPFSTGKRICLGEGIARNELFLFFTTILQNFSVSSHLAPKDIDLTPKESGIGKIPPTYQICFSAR
Summary of the method: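 Microsomes (105000g pellet) from livers of male Wistar rats (100–150 g) given phenobarbitone ip on consecutive days. A 3.0 mL mix in 0.1 M K phosphate, pH 7.4, held aminopyrine 1.61 μmol, NADPH-generating system, semicarbazide and 5.6 mg protein, run 15 min. Formaldehyde was read by Nash/Hantzsch. Inhibitor went in DMSO or 0.07 M HCl, with solvent in controls. I50 came from seven concentrations.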

Row | SMILES | logP [1] | IC50 (Cytochrome P450 2B1)
1 | c1ccc(-c2nc3ccccc3[nH]2)cc1 | 2.87 | 55 µM
2 | CCCCCc1nc2ccccc2[nH]1 | 3.43 | 
3 | Cc1nc2cc(C)c(C)cc2[nH]1 | 2.4 | 
4 | CCc1nc2cc(C)c(C)cc2[nH]1 | 2.9 | 
5 | Cc1ccc2[nH]cnc2c1 | 1.89 | 
6 | CCCCCCCCCCCc1nc2ccccc2[nH]1 | 6.43 | 
7 | O=[N+]([O-])c1ccc2[nH]cnc2c1 | 1.64 | 
8 | O=[N+]([O-])c1cccc2[nH]cnc12 | 2.01 | 
9 | Cc1cccc(OCc2nc3ccccc3[nH]2)c1 | 3.14 | 28.8 µM
10 | ClCc1nc2ccccc2[nH]1 | 1.15 | 
11 | c1ccc(CCCCc2nc3ccccc3[nH]2)cc1 | 4.96 | 15.1 µM
12 | CCCCCCCCCCCCCc1nc2ccccc2[nH]1 | 7.43 | 22.9 µM
13 | OC(c1ccccc1)c1nc2ccccc2[nH]1 (stereo not given) | 1.47 | 
14 | CCc1nc2ccc(C)cc2[nH]1 | 2.44 | 
15 | CCCCCCCc1nc2cc(C)c(C)cc2[nH]1 | 5.4 | 44.7 µM
16 | Brc1ccc(OCc2nc3ccccc3[nH]2)c(Br)c1 | 4.52 | 11 µM
17 | Brc1cccc(Br)c1OCc1nc2ccccc2[nH]1 | 4.42 | 11 µM
18 | CCOc1ccc2[nH]c(C)nc2c1 | 1.93 | 56.2 µM
19 | CCCc1nc2cc(C)c(C)cc2[nH]1 | 3.4 | 
20 | c1ccc2c(Cc3nc4ccccc4[nH]3)cccc2c1 | 4.8 | 25.1 µM
21 | CCCCCc1nc2cc(NC(C)=O)ccc2[nH]1 | 2.61 | 

Row | SMILES | logP [1] | IC50 (Cytochrome P450 2B1)
22 | CCCCCCCCc1nc2ccccc2[nH]1 | 4.93 | 28.8 µM
23 | CCCCCCCc1nc2cc(C)ccc2[nH]1 | 4.94 | 41.7 µM
24 | O=C(c1ccccc1)c1ccc2[nH]cnc2c1 | 2.43 | 20 µM
25 | c1ccc(OCCc2nc3ccccc3[nH]2)cc1 | 3.16 | 25.1 µM
26 | CC(=O)Nc1ccc2nc(C)[nH]c2c1 | 0.61 | 
27 | c1ccc2[nH]c(C3CCCCC3)nc2c1 | 3.39 | 91.2 µM
28 | CCCCCCc1nc2ccccc2[nH]1 | 3.93 | 32.4 µM
29 | CCCCC(=O)Nc1ccc2nc(C)[nH]c2c1 | 2.11 | 
30 | Fc1ccc2[nH]cnc2c1 | 2.03 | 
31 | Brc1ccc(OCc2nc3ccccc3[nH]2)cc1 | 3.77 | 21.9 µM
32 | Cc1ccc2nc(C)[nH]c2c1 | 1.94 | 
33 | c1ccc(CCc2nc3ccccc3[nH]2)cc1 | 3.96 | 38.9 µM
34 | Cc1nc2cc(Cl)cc(Cl)c2[nH]1 | 3.31 | 100 µM
35 | CCOc1ccc2[nH]cnc2c1 | 1.88 | 67.6 µM
36 | CC(=O)Nc1cc(Cl)cc2[nH]c(C)nc12 | 1.27 | 
37 | Clc1cc(Cl)c2[nH]cnc2c1 | 3.26 | 53.7 µM
38 | Cc1cccc(Cc2nc3ccccc3[nH]2)c1C | 5.23 | 53.7 µM
39 | CCc1ccc(OCc2nc3ccccc3[nH]2)cc1 | 3.59 | 67.6 µM
40 | O=C(Nc1cc(Cl)cc2nc[nH]c12)c1ccccc1 | 2.68 | 26.9 µM
41 | Clc1ccccc1OCc1nc2ccccc2[nH]1 | 3.33 | 26.9 µM
42 | CCCCc1nc2ccccc2[nH]1 | 2.93 | 

Row | SMILES | logP [1] | IC50 (Cytochrome P450 2B1)
43 | CC(C)Cc1nc2ccccc2[nH]1 | 2.91 | 
44 | c1ccc2[nH]c(C3CC3)nc2c1 | 2.02 | 
45 | c1ccc(CCCc2nc3ccccc3[nH]2)cc1 | 4.46 | 19.1 µM
46 | Cc1nc2c(C)c(C)ccc2[nH]1 | 2.36 | 
47 | Cc1nc2cc(NC(=O)c3ccccc3)ccc2[nH]1 | 3.19 | 
48 | Clc1cc2nc[nH]c2cc1Cl | 3.17 | 81.3 µM
49 | NCc1nc2ccccc2[nH]1 | -0.06 | 
50 | Cc1nc2ccccc2[nH]1 | 1.43 | 
51 | CCCCCCCc1nc2ccccc2[nH]1 | 4.43 | 
52 | CCCc1nc2ccccc2[nH]1 | 2.43 | 
53 | CCc1nc2ccccc2[nH]1 | 1.93 | 
54 | Cc1nc2c([N+](=O)[O-])cc(Cl)cc2[nH]1 | 3.06 | 100 µM
55 | CC(C)(C)c1nc2ccccc2[nH]1 | 2.86 | 
56 | c1ccc2c(c1)c1c(c3ccccc32)=NCN=1 | 4.06 | 30.2 µM
57 | Cc1nc2ccc([N+](=O)[O-])cc2[nH]1 | 1.69 | 
58 | O=[N+]([O-])c1cc(Cl)cc2[nH]cnc12 | 3.01 | 
59 | Cc1cc(C)cc(OCc2nc3ccccc3[nH]2)c1 | 3.5 | 25.7 µM
60 | CCCCc1nc2cc(C)c(C)cc2[nH]1 | 3.9 | 55 µM
61 | Cc1cc(OCc2nc3ccccc3[nH]2)cc(C)c1Cl | 4.43 | 30.2 µM
62 | Brc1ccccc1OCc1nc2ccccc2[nH]1 | 3.51 | 12 µM
63 | Clc1cccc(OCc2nc3ccccc3[nH]2)c1Cl | 4.26 | 28.2 µM

Row | SMILES | logP [1] | IC50 (Cytochrome P450 2B1)
64 | Clc1cccc(Cc2nc3ccccc3[nH]2)c1 | 4.44 | 22.9 µM
65 | Cc1ccc(OCc2nc3ccccc3[nH]2)cc1 | 3.12 | 44.7 µM
66 | Clc1ccc(OCc2nc3ccccc3[nH]2)cc1 | 3.59 | 25.1 µM
67 | Clc1ccc(Cc2nc3ccccc3[nH]2)c(Cl)c1 | 5.32 | 15.1 µM
68 | c1ccc2cc(Cc3nc4ccccc4[nH]3)ccc2c1 | 4.79 | 18.2 µM
69 | CC(C)c1nc2ccccc2[nH]1 | 2.41 | 
70 | c1ccc2c3c(ccc2c1)=NCN=3 | 2.72 | 53.7 µM
71 | Cc1ccc(OCc2nc3ccccc3[nH]2)cc1C | 3.4 | 25.7 µM
72 | c1ccc(OCc2nc3ccccc3[nH]2)cc1 | 2.66 | 69.2 µM
73 | Cc1cccc2[nH]cnc12 | 1.86 | 
74 | FC(F)(F)c1nc2ccccc2[nH]1 | 2.39 | 
75 | Clc1ccc2[nH]cnc2c1 | 2.38 | 
76 | Cc1nc2cc(Cl)c(Cl)cc2[nH]1 | 3.22 | 81.3 µM
77 | Cc1nc2cc(Cl)ccc2[nH]1 | 2.43 | 
78 | c1ccc(-c2nc3ccccc3[nH]2)nc1 | 2.38 | 64.6 µM
79 | c1cncc(-c2nc3ccccc3[nH]2)c1 | 1.7 | 
80 | c1ccc(Cc2nc3ccccc3[nH]2)cc1 [BENDAZOL] | 3.46 | 91.2 µM
81 | c1ccc2[nH]cnc2c1 [BENZIMIDAZOLE] | 1.38 | 
